Experimental data taken from ChEMBL document CHEMBL1125182, “A new class of analogues of the bifunctional radiosensitizer alpha-(1-aziridinylmethyl)-2-nitro-1H-imidazole-1-ethanol (RSU 1069): the cycloalkylaziridines” (J Med Chem, 1991).

Experiments:
[1] = Partition coefficient measured between octanol and 0.05 M NH4PO4 (pH 7.4) using shake-flask method; type: physicochemical; conditions: octanol/0.05 M NH4PO4 buffer
[2] = (§1) IC50 of oxic to that of IC50 of hypoxic was determined in V79 cells; hypoxia selective cytotoxicity.; type: functional, Cricetulus griseus
Summary of the method: (§2)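 V79-171b Chinese hamster cells in RPMI 1640 with 10% fetal calf serum, plated and incubated ca. 18 h at 37 °C, then exposed to a range of compound concentrations for 1 h at 37 °C under oxic or hypoxic conditions. Cells rinsed, colonies grown; ratio taken as IC50(oxic)/IC50(hypoxic). Means of replicate experiments agreeing within ±20%.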

Cricetulus griseus = species on record: Cricetulus griseus; assay: The efficiency of radiosensitization is the concentration required to give an SER of 1.6 (in vitro); type: functional
Summary of the method: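 Chinese hamster V79-171b monolayers in RPMI 1640 with 10% FCS, plated ~18 h at 37 °C. Made hypoxic with 95% N2/5% CO2 for 1 h, then given X-rays (320 kV, ~1.5 Gy/min) at room temperature. Drug removed after irradiation; colonies of ≥50 cells scored after 6-7 days. SER is the dose ratio for 25% survival on hypoxic curves ±compound; C1.6 read from SER-versus-concentration plot.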

[3] = Sensitizer enhancement ratio(SER) determined at the maximum nontoxic dose by measuring the number of cells killed at a conc 3 mM (in vitro); type: functional, Cricetulus griseus
Summary of the method: (§3)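 V79-171b cells in RPMI 1640 with 10% FCS, held at maximum nontoxic drug level. Made hypoxic by 95% N2/5% CO2 purge for 1 h, then X-irradiated at room temperature (320 kV, ca. 1.5 Gy/min). Drug medium replaced and colonies (≥50 cells) scored at 6-7 days, 37 °C. SER = ratio of doses giving 25% survival on hypoxic curves without vs with drug.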

[4] = Sensitizer enhancement ratio(SER) determined at the maximum nontoxic dose by measuring the number of cells killed at a conc 2 mM (in vitro); type: functional, Cricetulus griseus
[5] = Plating efficiency of drug treated irradiated tumors relative to irradiated only group; type: ADME
Summary of the method: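 Mice bearing KHT fibrosarcoma (200–500 mg, hypoxic fraction ca. 20%) given vehicle or compound ip 30–120 min before 15 Gy X-rays. Tumours were excised 18 h later, dissociated to single cells and plated in soft agar. Colonies were stained and counted after 12–16 days. Plating efficiency is relative to the irradiated-only group.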

Mus musculus = assay: In vivo radiosensitizing activity measured as maximum tolerated dose in mice.; type: functional
[6] = Sensitizer enhancement ratio(SER) determined at the maximum nontoxic dose by measuring the number of cells killed at a conc 1.9 (in vitro); type: functional, Cricetulus griseus; summary of the method: as §3
[7] = Sensitizer enhancement ratio(SER) determined at the maximum nontoxic dose by measuring the number of cells killed at a conc 1.5 mM (in vitro); type: functional, Cricetulus griseus; summary of the method: as §3
[8] = Sensitizer enhancement ratio(SER) determined at the maximum nontoxic dose by measuring the number of cells killed at a conc 0.38 mM (in vitro); type: functional, Cricetulus griseus; summary of the method: as §3
[9] = Sensitizer enhancement ratio(SER) determined at the maximum nontoxic dose by measuring the number of cells killed at a conc […] (in vitro); type: functional, Cricetulus griseus; summary of the method: as §3
[10] = Sensitizer enhancement ratio(SER) determined at the maximum nontoxic dose by measuring the number of cells killed at a conc 0.75 mM (in vitro); type: functional, Cricetulus griseus
V79 = assay: as §1; type: functional; conditions: Cricetulus griseus; summary of the method: as §2
[11] = Sensitizer enhancement ratio(SER) determined at the maximum nontoxic dose by measuring the number of cells killed at a conc 10 mM (in vitro); type: functional, Cricetulus griseus
[12] = Sensitizer enhancement ratio(SER) determined at the maximum nontoxic dose by measuring the number of cells killed at a conc 3.0 mM (in vitro)

Row | SMILES | logD [1] | Hypoxic selectivity ratio (IC50 oxic / IC50 hypoxic) [2] | C1.6 (Cricetulus griseus) | SER [3] | Fold reduction [5] | MTD (Mus musculus) | further results
1 | CCOC(=O)C1CCC2C(C1)N2CC(O)Cn1ccnc1[N+](=O)[O-] (stereo unspecified) | 1.13 | 1.1 | 3 mM | 2 |  |  | 
2 | O=[N+]([O-])c1nccn1CC(O)CN1CCC1 (stereo unspecified) | -1.51 | 1 |  |  |  |  | SER [4]: 2
3 | O=[N+]([O-])c1nccn1CC(O)CNC1C2CCC(C2)[C@@H]1Br (stereo partly specified) | 1.36 | 1.3 | 0.35 mM | 2.1 |  |  | 
4 | O=[N+]([O-])c1nccn1CC(O)CNC1COCC[C@@H]1Br (stereo partly specified) | -0.17 | 1.2 | 1.8 mM | 1.8 | 13 | 1500 mg/kg | 
5 | O=[N+]([O-])c1nccn1CC(O)CN1C2CCCCC21 (stereo unspecified) | 1.07 | 1.6 | 0.35 mM |  | 3.91 | 400 mg/kg | SER [6]: 1.9
6 | O=[N+]([O-])c1nccn1CC(O)CNC1CCC[C@H]1Br (stereo partly specified) | 0.43 | 2.5 | 0.75 mM |  | 4.3 | 1000 mg/kg | SER [7]: 2.3
7 | O=[N+]([O-])c1nccn1CC(O)CN1C2CCc3ccccc3C21 (stereo unspecified) | 2.15 | 1.2 |  |  |  |  | SER [8]: 1.2
8 | O=[N+]([O-])c1nccn1CC(O)CN1C2CCCC21 (stereo unspecified) | 0.37 | 2 | 0.48 mM |  | 6.1 | 450 mg/kg | SER [9]: 2
9 | O=[N+]([O-])c1nccn1CC(O)CN1C2CCCCCCC21 (stereo unspecified) | 1.84 | 1.2 | 0.75 mM | 2.1 | 2.6 | 500 mg/kg | 
10 | O=[N+]([O-])c1nccn1CC(O)CN1C2CCCCCC21 (stereo unspecified) | 1.44 | 1.4 | 1 mM | 1.7 |  |  | 
11 | O=[N+]([O-])c1nccn1CC(O)CNC1CCCC[C@@H]1Br (stereo partly specified) | 1.21 | 2.5 | 0.35 mM |  | 4.5 | 700 mg/kg | SER [10]: 2.4
12 | O=[N+]([O-])c1nccn1CC(O)CN1C2C3CCC(C3)C21 (stereo unspecified) | 1.6 | 1.4 | 3 mM | 1.6 |  |  | 
13 | O=[N+]([O-])c1nccn1CC(O)CN1CC1 (stereo unspecified) | 0.33 | 50 | 0.33 mM |  | 6.7 | 100 mg/kg | SER [9]: 1.9
14 | O=[N+]([O-])c1nccn1CC(O)CN1C2CCOCC21 (stereo unspecified) | 0.07 |  |  |  | 5.7 | 800 mg/kg | Cytotoxicity (V79): Unstable; SER [9]: 1.3
15 | O=C(O)C1CCN1CC(O)Cn1ccnc1[N+](=O)[O-] (stereo unspecified) | -2.02 | 1 |  |  |  |  | SER [11]: 2.3
16 | COC(=O)C1CCN1CC(O)Cn1ccnc1[N+](=O)[O-] (stereo unspecified) | -0.29 | 1 |  |  |  |  | SER [12]: 2.1
17 | CC1CCCC2C1N2CC(O)Cn1ccnc1[N+](=O)[O-] (stereo unspecified) | 1.55 | 1 | 0.75 mM |  | 2.1 | 500 mg/kg | SER [7]: 2
